Measured values reported in ChEMBL document CHEMBL3259614, “Design, synthesis, and structure-activity relationship studies of novel fused heterocycles-linked triazoles with good activity and water solubility” (J Med Chem, 2014).
Values after ≈ are worked out from the molar mass of the structure shown.

Columns and labels:
Type in all cases: functional
Candida albicans [1] = experiment: Antimicrobial activity against Candida albicans SC5314 after 24 hrs by serial dilution method; settings: SC5314, 24 h
Outline: (§1)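 Broth serial dilution MIC in 96-well plates following NCCLS/CLSI methods. Compounds were dissolved in DMSO and serially diluted in growth medium, with incubation at 35 °C. […] C. parapsilosis 22019 served as the quality-control strain in each assay.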

Candida albicans [2] = experiment: Antimicrobial activity against Candida albicans Y0109 after 24 hrs by serial dilution method; settings: Y0109, 24 h; outline: as §1
Nakaseomyces glabratus = experiment: Antimicrobial activity against Candida glabrata 537 after 24 hrs by serial dilution method; settings: Nakaseomyces glabratus, 537, 24 h; outline: as §1
Cryptococcus neoformans = experiment: Antimicrobial activity against Cryptococcus neoformans 32609 after 72 hrs by serial dilution method; settings: Cryptococcus neoformans, 32609, 72 h; outline: as §1
Candida parapsilosis = experiment: Antimicrobial activity against Candida parapsilosis 22019 after 24 hrs by serial dilution method; settings: Lodderomyces parapsilosis, 22019, 24 h; outline: as §1
Aspergillus fumigatus = experiment: Antimicrobial activity against Aspergillus fumigatus 7544 after 48 hrs by serial dilution method; settings: Aspergillus fumigatus, 7544, 48 h; outline: as §1

Structure (SMILES) | MIC (Candida albicans [1]) [µg/mL] | MIC (Candida albicans [2]) [µg/mL] | MIC (Nakaseomyces glabratus) [µg/mL] | MIC (Cryptococcus neoformans) [µg/mL] | MIC (Candida parapsilosis) [µg/mL] | MIC (Aspergillus fumigatus) [µg/mL]
C[C@@H](N1CCn2ncnc2C1)[C@](O)(Cn1cncn1)c1ccc(F)cc1F | 0.25 (≈ 0.666 µM) | 0.25 (≈ 0.666 µM) | 0.5 (≈ 1.33 µM) | 0.5 (≈ 1.33 µM) | 0.25 (≈ 0.666 µM) | 16 (≈ 42.6 µM)
C[C@@H](N1CCn2nc(C(F)(F)F)nc2C1)[C@](O)(Cn1cncn1)c1ccc(F)cc1F | 0.25 (≈ 0.564 µM) | 0.5 (≈ 1.13 µM) | 1 (≈ 2.26 µM) | 0.5 (≈ 1.13 µM) | 0.5 (≈ 1.13 µM) | 32 (≈ 72.2 µM)
C[C@@H](N1CCn2nc(-c3ccc(C#N)cc3)nc2C1)[C@](O)(Cn1cncn1)c1ccc(F)cc1F | 0.125 (≈ 0.262 µM) | 0.125 (≈ 0.262 µM) | 0.125 (≈ 0.262 µM) | 0.125 (≈ 0.262 µM) | 0.5 (≈ 1.05 µM) | 64 (≈ 134 µM)
Cc1cccc(-c2nc3n(n2)CCN([C@H](C)[C@](O)(Cn2cncn2)c2ccc(F)cc2F)C3)c1 | 0.0625 (≈ 0.134 µM) | 0.125 (≈ 0.269 µM) | 0.125 (≈ 0.269 µM) | 0.125 (≈ 0.269 µM) | 0.25 (≈ 0.537 µM) | 32 (≈ 68.7 µM)
C[C@@H](N1CCn2nc(-c3ccc(Br)cc3)nc2C1)[C@](O)(Cn1cncn1)c1ccc(F)cc1F | 0.25 (≈ 0.471 µM) | 0.125 (≈ 0.236 µM) | 0.5 (≈ 0.943 µM) | 0.25 (≈ 0.471 µM) | 0.5 (≈ 0.943 µM) | 16 (≈ 30.2 µM)
C[C@@H](N1CCn2nc(-c3ccc(F)cc3)nc2C1)[C@](O)(Cn1cncn1)c1ccc(F)cc1F | 0.25 (≈ 0.533 µM) | 0.125 (≈ 0.266 µM) | 0.125 (≈ 0.266 µM) | 0.125 (≈ 0.266 µM) | 0.125 (≈ 0.266 µM) | 32 (≈ 68.2 µM)
C[C@@H](N1CCn2nc(-c3ccc(Cl)cc3)nc2C1)[C@](O)(Cn1cncn1)c1ccc(F)cc1F | 0.25 (≈ 0.514 µM) | 0.125 (≈ 0.257 µM) | 0.5 (≈ 1.03 µM) | 0.125 (≈ 0.257 µM) | 0.5 (≈ 1.03 µM) | 16 (≈ 32.9 µM)
C[C@@H](N1CCn2nc(-c3cccc(Cl)c3)nc2C1)[C@](O)(Cn1cncn1)c1ccc(F)cc1F | 0.25 (≈ 0.514 µM) | 0.125 (≈ 0.257 µM) | 1 (≈ 2.06 µM) | 2 (≈ 4.12 µM) | 1 (≈ 2.06 µM) | 64 (≈ 132 µM)
C[C@@H](N1CCn2nc(-c3cccc(Br)c3)nc2C1)[C@](O)(Cn1cncn1)c1ccc(F)cc1F | 0.25 (≈ 0.471 µM) | 0.125 (≈ 0.236 µM) | 1 (≈ 1.89 µM) | 1 (≈ 1.89 µM) | 0.5 (≈ 0.943 µM) | 16 (≈ 30.2 µM)
C[C@@H](N1CCn2nc(-c3cccc(C(F)(F)F)c3)nc2C1)[C@](O)(Cn1cncn1)c1ccc(F)cc1F | 0.5 (≈ 0.963 µM) | 2 (≈ 3.85 µM) | 0.25 (≈ 0.481 µM) | 2 (≈ 3.85 µM) | 0.5 (≈ 0.963 µM) | 16 (≈ 30.8 µM)
C[C@@H](N1CCn2nc(-c3ccc(C(F)(F)F)cc3)nc2C1)[C@](O)(Cn1cncn1)c1ccc(F)cc1F | 0.25 (≈ 0.481 µM) | 0.5 (≈ 0.963 µM) | 0.125 (≈ 0.241 µM) | 1 (≈ 1.93 µM) | 0.5 (≈ 0.963 µM) | 16 (≈ 30.8 µM)
C[C@@H](N1CCn2nc(-c3ccc(F)cc3F)nc2C1)[C@](O)(Cn1cncn1)c1ccc(F)cc1F | 0.125 (≈ 0.256 µM) | 0.125 (≈ 0.256 µM) | 0.5 (≈ 1.03 µM) | 0.5 (≈ 1.03 µM) | 0.25 (≈ 0.513 µM) | > 64
CC(C)c1cccc(-c2nc3n(n2)CCN([C@H](C)[C@](O)(Cn2cncn2)c2ccc(F)cc2F)C3)c1 | 0.25 (≈ 0.507 µM) | 4 (≈ 8.1 µM) | 4 (≈ 8.1 µM) | 8 (≈ 16.2 µM) | 4 (≈ 8.1 µM) | 16 (≈ 32.4 µM)
Cc1ccc(-c2nc3n(n2)CCN([C@H](C)[C@](O)(Cn2cncn2)c2ccc(F)cc2F)C3)cc1 | 0.0625 (≈ 0.134 µM) | 0.125 (≈ 0.269 µM) | 0.125 (≈ 0.269 µM) | 0.125 (≈ 0.269 µM) | 0.125 (≈ 0.269 µM) | 32 (≈ 68.7 µM)
COc1ccc(-c2nc3n(n2)CCN([C@H](C)[C@](O)(Cn2cncn2)c2ccc(F)cc2F)C3)cc1 | 0.0625 (≈ 0.13 µM) | 0.125 (≈ 0.26 µM) | 0.125 (≈ 0.26 µM) | 0.125 (≈ 0.26 µM) | 0.25 (≈ 0.519 µM) | 32 (≈ 66.5 µM)
C[C@@H](N1CCn2nc(-c3cccc(F)c3)nc2C1)[C@](O)(Cn1cncn1)c1ccc(F)cc1F | 0.125 (≈ 0.266 µM) | 0.125 (≈ 0.266 µM) | 0.25 (≈ 0.533 µM) | 0.5 (≈ 1.07 µM) | 0.5 (≈ 1.07 µM) | 16 (≈ 34.1 µM)
C[C@@H](N1CCn2nc(-c3cccc(C#N)c3)nc2C1)[C@](O)(Cn1cncn1)c1ccc(F)cc1F | 0.125 (≈ 0.262 µM) | 0.125 (≈ 0.262 µM) | 0.5 (≈ 1.05 µM) | 0.5 (≈ 1.05 µM) | 0.125 (≈ 0.262 µM) | 16 (≈ 33.6 µM)
COc1cccc(-c2nc3n(n2)CCN([C@H](C)[C@](O)(Cn2cncn2)c2ccc(F)cc2F)C3)c1 | 0.0625 (≈ 0.13 µM) | 0.125 (≈ 0.26 µM) | 0.125 (≈ 0.26 µM) | 0.25 (≈ 0.519 µM) | 0.25 (≈ 0.519 µM) | 32 (≈ 66.5 µM)
CC(C)c1ccc(-c2nc3n(n2)CCN([C@H](C)[C@](O)(Cn2cncn2)c2ccc(F)cc2F)C3)cc1 | 0.5 (≈ 1.01 µM) | 0.5 (≈ 1.01 µM) | 1 (≈ 2.03 µM) | 2 (≈ 4.05 µM) | 1 (≈ 2.03 µM) | 16 (≈ 32.4 µM)
C[C@@H](N1CCn2nc(-c3cccs3)nc2C1)[C@](O)(Cn1cncn1)c1ccc(F)cc1F | 0.125 (≈ 0.273 µM) | 0.125 (≈ 0.273 µM) | 0.25 (≈ 0.546 µM) | 0.125 (≈ 0.273 µM) | 0.125 (≈ 0.273 µM) | 8 (≈ 17.5 µM)
